The values that follow come from ChEMBL document CHEMBL2401668, “Evaluation of thiazole containing biaryl analogs as diacylglycerol acyltransferase 1 (DGAT1) inhibitors” (Eur J Med Chem, 2013).

As usually defined, the AUC(0-inf) is total exposure, with the tail of the curve extrapolated. Broadly, the half-life is the time in which the quantity being followed falls by half. As usually defined, the AUC(0-t) is exposure summed from dosing to a finite time, without extrapolation to infinity. Broadly, the Tmax is the time at which the peak concentration occurs. A word on the Cmax: it is the highest concentration seen after dosing. One may read the solubility as the concentration that dissolves in the medium under given conditions.

Converted amounts (≈) assume the structure as drawn.

Data set [1] is described as follows: AUC (infinity) in Swiss mouse at 10 mg/kg, po by ESI-LC/MS/MS method. The data set is classed as ADME, organism-based. Further details: time infinity, dose 10 mg/kg, route oral. The note with it: plasma. Summed up: (§1)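 Oral dose of 10 mg/kg, given as a 1 mg/ml suspension in 0.5% CMC with Tween 80 to weighed Swiss mice (n = 4). Blood was drawn at 0.08–24 h, and plasma was kept on ice, centrifuged at 4 °C and stored at −80 °C. Levels were measured by ESI-LC/MS/MS. Parameters came from non-compartmental analysis: Cmax and Tmax read from the profile, AUC0–t by linear trapezoidal rule, AUCinf extrapolated, and T1/2 = 0.693/λz.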

The nature of data set [2]: Half life in Swiss mouse at 10 mg/kg, po by ESI-LC/MS/MS method. The data set is classed as ADME, organism-based. Also on record: dose 10 mg/kg, route oral. Conditions: in vivo. In a few lines: as §1
The nature of data set [3]: AUC (0 to t) in Swiss mouse at 10 mg/kg, po by ESI-LC/MS/MS method. It counts as ADME, organism-based. The note with it: plasma. Also on record: dose 10 mg/kg, route oral. In a few lines: as §1
Data set [4] is described as follows: Tmax in Swiss mouse at 10 mg/kg, po by ESI-LC/MS/MS method. The data set is classed as ADME, organism-based. Further details: dose 10 mg/kg, route oral. Conditions: in vivo. In a few lines: as §1
A short description of data set [5]: Cmax in Swiss mouse at 10 mg/kg, po by ESI-LC/MS/MS method. It counts as ADME, organism-based. Further details: dose 10 mg/kg, route oral. The note with it: in vivo. In a few lines: as §1
Data set [6] concerns Mus musculus. Description: Antihyperlipidemic activity in Swiss mouse assessed as reduction in plasma triglyceride level at 3 mg/kg, po after 1 to 4 hrs by acute fat tolerance test relative to control. The data set is classed as functional. Further details: scale not given: the % may be the effect or the level left. In a few lines:
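Fasted Swiss mice (4–5 weeks, 25–30 g) were given 3 mg/kg by oral gavage as a suspension in 0.5% CMC with Tween 80, or vehicle (0.5% CMC). An olive oil bolus (10 ml/kg) followed 1 h later. Plasma was taken at 1, 2, 3 and 4 h and triglycerides were measured with a kit. The triglyceride AUC0–4 h was expressed as percent reduction, with the vehicle group taken as 100%.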

The nature of data set [7]: Solubility of the compound at pH 7.4. It counts as physicochemical. Conditions: buffer.

In data set [1], `CC(C)[C@H](NC(=O)c1ccc(-c2ccc(Nc3nc4ccc(F)cc4s3)cc2)cc1)C(=O)O` came in with an AUC(0-inf) of 5.35 µg·h/mL. In data set [2], this compound gave a half-life of 37.2 min. This compound gave an AUC(0-t) in data set [3] of 5.34 µg·h/mL. In addition, the Tmax in data set [4] stood at 15 min. In data set [5], this compound gave a Cmax of 5.3 µM. The Activity in data set [6] was 90%. The compound also gave a solubility in data set [7] of 0.01 mg/mL (≈ 21.6 µM).

Regarding `CC(C)[C@H](NC(=O)c1ncc(-c2ccc(NC(=O)Nc3ccccc3Cl)cc2)s1)C(=O)O`, in data set [1], the area under the curve AUC(0-inf) worked out at 0.672 µg·h/mL. Further, the half-life in data set [2] is 29.4 min. In data set [3], the AUC(0-t) stood at 0.623 µg·h/mL. In addition, the Tmax in data set [4] came out at 9.6 min. The Cmax in data set [5] amounted to 1.9 µM. The Activity in data set [6] was 82%.

Take `CC(C)[C@H](NC(=O)c1ncc(-c2ccc(NC(=O)c3ccc(C(C)(C)C)cc3)cc2)s1)C(=O)O`: the AUC(0-inf) in data set [1] was 7.07 µg·h/mL. The compound also had a half-life in data set [2] of 49.8 min. Further, the AUC(0-t) in data set [3] amounted to 7.06 µg·h/mL. For the same compound, the Tmax in data set [4] was found to be 10.2 min. The compound also registered a Cmax in data set [5] of 11.3 µM. Besides, the Activity in data set [6] amounted to 87%.
